ChEMBL document CHEMBL1811832, “Transformation of isosteviol lactam by fungi and the suppressive effects of its transformed products on LPS-induced iNOS expression in macrophages” (2011)

What follows are compounds tested on RAW264.7 (assay: Antiinflammatory activity against mouse RAW264.7 cells assessed as inhibition of LPS-induced iNOS mRNA expression at 10 uM after 24 hrs by RT-PCR relative to control).
Format: functional
Method in brief: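 Murine RAW 264.7 macrophages stimulated with LPS 100 ng/mL for 4 h, then treated with compound at 10 μM for 24 h with LPS still present; dexamethasone as reference. Total RNA extracted with TRIzol, oligo(dT)-primed cDNA, real-time PCR (50 cycles, dissociation-curve check). iNOS mRNA expressed as fold relative to LPS-only cells; mean ± SEM, n = 3, paired two-tailed t-test.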

SMILES	fold change (FC)
CO[C@H]1C[C@@H]2[C@@](CC#N)(C=C1C)CC[C@H]1[C@@]2(C)CCC[C@@]1(C)C(=O)O	0.2
C[C@@]12CC[C@@H]3[C@@](CC[C@H]4[C@@]3(C)CCC[C@@]4(C)C(=O)O)(CC1=O)C2 [ISOSTEVIOL]	0.29
CC1=C[C@@]2(CC#N)CC[C@H]3[C@](C)([C@@H]2CC1)[C@@H](O)CC[C@@]3(C)C(=O)O	0.43
C[C@@H]1C[C@H]2[C@@H]3CCC4=CC(=O)C=C[C@]4(C)[C@@]3(F)[C@@H](O)C[C@]2(C)[C@@]1(O)C(=O)CO [DEXAMETHASONE]	0.16
CC1=C[C@@]2(CC#N)CC[C@H]3[C@@](C)(CCC[C@@]3(C)C(=O)O)[C@@H]2CC1	0.48
CC1=CC[C@@H]2[C@](CC#N)(CC[C@H]3[C@@]2(C)CCC[C@@]3(C)C(=O)O)C1	0.63
C[C@]12CC[C@H]3[C@]4(C)CCC[C@@](C)(C(=O)O)[C@H]4CC[C@@]3(C1)[C@H](Cl)C(=O)N2	0.85
C[C@@]12CC[C@@H]3[C@@](CC[C@H]4[C@@]3(C)CCC[C@@]4(C)C(=O)O)(CC(=O)N1)C2 [ISOSTEVIOL LACTAM]	0.15
CC1=C[C@@]2(CC#N)[C@@H](O)C[C@H]3[C@@](C)(CCC[C@@]3(C)C(=O)O)[C@@H]2CC1	0.12
CC1=CC[C@@H]2[C@](CC#N)(CC[C@H]3[C@@]2(C)CCC[C@@]3(C)C(=O)OCCO)C1	0.5
C[C@@]12CC[C@@H]3[C@@](CC[C@H]4[C@@]3(C)CCC[C@@]4(C)C(=O)O)(C/C1=N\O)C2 [ISOSTEVIOL OXIME]	0.15
C[C@@]12CCC[C@@](C)(C(=O)O)[C@H]1CC[C@]13CC(=O)N[C@](C)(C1)[C@@H](O)C[C@H]32	0.13
C[C@@]12CC[C@H]3[C@]4(C)CCC[C@@](C)(C(=O)O)[C@H]4C[C@H](O)[C@]3(CC(=O)N1)C2	0.61
CCO[C@@H]1C[C@@H]2[C@@](CC#N)(C=C1C)CC[C@H]1[C@@]2(C)CCC[C@@]1(C)C(=O)O	0.21
C=C1C[C@@]2(CC#N)CC[C@H]3[C@@](C)(CCC[C@@]3(C)C(=O)O)[C@@H]2C[C@H]1Cl	0.3
